Laboratory results: PubChem BioAssay AID602485 (The Scripps Research Institute Molecular Screening Center, 2012)
The source made the active and inactive calls.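 How the source made its calls: active means at least 50% ABHD10 inhibition in mouse heart after 25 mg/kg, and no other enzyme inhibited 50% at any dose; inactive means the rest.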

Columns and labels:
[1] = target: Palmitoyl-protein thioesterase ABHD10, mitochondrial (Mus musculus) (UniProt Q6PE15); test: ABHD10 inhibition in dosed mice, late-stage follow-up, in vivo study for PME-1 inhibitor project, gel-based competitive ABPP, fluorescence, mouse heart (AID 602485); details: C57BL/6 mice i.p., heart proteome, FP-Rh gel ABPP, stronger effect = higher value
Chain of Palmitoyl-protein thioesterase ABHD10, mitochondrial (Mus musculus) (Q6PE15 whole entry, looked up): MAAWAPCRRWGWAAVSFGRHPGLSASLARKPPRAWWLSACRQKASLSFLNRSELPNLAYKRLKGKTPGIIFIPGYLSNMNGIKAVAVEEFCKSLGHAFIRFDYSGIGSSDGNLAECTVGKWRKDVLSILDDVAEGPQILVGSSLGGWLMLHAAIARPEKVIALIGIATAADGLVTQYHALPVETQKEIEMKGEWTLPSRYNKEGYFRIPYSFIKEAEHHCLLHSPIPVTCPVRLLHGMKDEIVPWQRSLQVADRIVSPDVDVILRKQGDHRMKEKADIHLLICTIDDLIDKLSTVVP
How it was run: (§1)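 System: C57BL/6 mouse heart soluble proteome / Reagent: FP-Rh activity-based probe, 1 µM final / Timing: 6 h in vivo exposure, probe labelling 30 min at 25 °C / Signal: in-gel fluorescence after SDS-PAGE / Controls: vehicle-dosed mice as high control, blank gel background as low / Replication: n of 1 per dose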

[2] = as above; details: C57BL/6 mice i.p., heart proteome, FP-Rh gel ABPP; anti-targets at any tested dose
How it was run: as §1

CC[C@@]1(c2ccc(C)cc2)C(=O)N(C(=O)OC(C)C)N1C(=O)OC(C)C
inhibition [1]: 99% | inhibition ([1]; inhibition at 6 mg/kg): 10% | inhibition ([1]; inhibition at 13 mg/kg): 60% | outcome [2]: inactive
